Test results taken from ChEMBL document CHEMBL1144042, “Cytotoxic simplified tubulysin analogues” (J Med Chem, 2008).

Assays:
[1] = system: 1A9; experiment: Cytotoxicity against human 1A9 cells; assay type: functional, cell-based
[2] = Inhibition of rat brain tubulin polymerization
Summary of the method: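 Rat brain tubulin (10 µM) mixed on ice with test compound at 0.5, 1, 2 and 4 µM in 0.8 M sodium glutamate, pH 6.6, with 0.4 mM GTP. Samples then warmed to 33 °C. Polymerization followed over time as optical density at 350 nm. IC50 taken from the concentration series.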

[3] = Anticancer activity against multidrug-resistant human KBV1 cells; assay type: functional, cell-based; settings: KB-V1
[4] = system: HCT-15; experiment: Anticancer activity against multidrug-resistant human HCT15 cells; assay type: functional

SMILES	IC50 [1]	other results
CC[C@@H](C)[C@H](NC(=O)[C@@H]1CCCCN1)C(=O)N[C@H](CC(=O)c1nc(C(=O)N[C@@H](Cc2ccccc2)C[C@H](C)C(=O)O)cs1)C(C)C	24000 nM	–
CC[C@@H](C)[C@H](NC(=O)[C@H]1CCCCN1)C(=O)N[C@H](CC(=O)c1nc(C(=O)N[C@@H](Cc2ccccc2)C[C@H](C)C(=O)O)cs1)C(C)C	23000 nM	–
CCC(C)[C@H](NC(=O)[C@H]1CCCCN1C)C(=O)N[C@H](CC(=O)c1nc(C(=O)N[C@@H](Cc2ccccc2)C[C@H](C)C(=O)O)cs1)C(C)C (single isomer, unassigned)	200 nM	IC50 [2]: 1800 nM
CCC(C)[C@H](NC(=O)[C@@H]1CCCN1)C(=O)N[C@H](CC(=O)c1nc(C(=O)N[C@@H](Cc2ccccc2)C[C@H](C)C(=O)O)cs1)C(C)C (single isomer, unassigned)	> 33000 nM	–
CCC(C)[C@H](NC(=O)[C@@H]1CCCCN1C)C(=O)N[C@H](CC(=O)c1nc(C(=O)N[C@@H](Cc2ccccc2)C[C@H](C)C(=O)O)cs1)C(C)C (single isomer, unassigned)	25000 nM	–
CCC(C)[C@H](NC(=O)[C@@H]1CCCN1C)C(=O)N[C@H](CC(=O)c1nc(C(=O)N[C@@H](Cc2ccccc2)C[C@H](C)C(=O)O)cs1)C(C)C (single isomer, unassigned)	18000 nM	–
CCC(C)[C@H](NC(=O)[C@H]1CCCN1C)C(=O)N[C@H](CC(=O)c1nc(C(=O)N[C@@H](Cc2ccccc2)C[C@H](C)C(=O)O)cs1)C(C)C (single isomer, unassigned)	800 nM	IC50 [2]: 1000 nM
CCC(C)[C@H](NC(=O)[C@H]1CCCN1)C(=O)N[C@H](CC(=O)c1nc(C(=O)N[C@@H](Cc2ccccc2)C[C@H](C)C(=O)O)cs1)C(C)C (single isomer, unassigned)	> 33000 nM	–
CCC(C)[C@H](NC(=O)[C@H]1CCCCN1C)C(=O)N(COC(=O)CC(C)C)[C@H](C[C@@H](OC(C)=O)c1nc(C(=O)N[C@@H](Cc2ccccc2)C[C@H](C)C(=O)O)cs1)C(C)C (single isomer, unassigned) [TUBULYSIN D]	–	IC50 [3]: 0.31 nM
COc1cc([C@@H]2c3cc4c(cc3[C@H](O)[C@H]3COC(=O)[C@H]23)OCO4)cc(OC)c1OC [PODOFILOX]	3 nM	–
CN[C@H](C(=O)N[C@H](C(=O)N(C)[C@H](/C=C(\C)C(=O)O)C(C)C)C(C)(C)C)C(C)(C)c1ccccc1 [TALTOBULIN]	0.03 nM	IC50 [2]: 1000 nM
CC[C@@H](C)[C@H](NC(=O)[C@H]1CCCCN1C)C(=O)N(COC(=O)CC(C)C)[C@H](C[C@@H](OC(C)=O)c1nc(C(=O)N[C@@H](Cc2ccc(O)cc2)C[C@H](C)C(=O)O)cs1)C(C)C [TUBULYSIN A]	–	GI50 [4]: 0.12 nM
